Assay results from ChEMBL document CHEMBL1123658, “1-(2-pyridinyl)piperazine derivatives with antianaphylactic, antibronchospastic, and mast cell stabilizing activities” (J Med Chem, 1987).

Columns and labels:
Rattus norvegicus [1] = test: Rat PCA Test(50% inhibition of spot areas)in the female albino rats after (ip) administration in 10% aqueous acacia gum; value ranges from 115-142; type: functional; conditions: read-out: ID50 (the source's name)
Method in brief: (§1)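 Female albino rats (200–250 g) received intradermal ventral injections of rat anti-egg-albumin antiserum; donors were raised with egg albumin im plus H. pertussis ip, and serum was taken at 12 days. 24 h later, compound was given ip in 10% acacia gum (10 mL/kg), 10 rats/group. Challenge 30 min later was iv 0.3% egg albumin plus 1% Evans blue. Blued areas were measured 30 min after challenge.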

Cavia porcellus [2] = test: Antibronchospatic activity determined by histamine stimulated bronchospasm inhibition in guinea pigs after(i.v.) administration; type: functional, Bronchiole
Method in brief: (§2)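 Guinea pigs, Konzett–Rössler preparation. Bronchospasm was induced with histamine. Compound was given iv (1 mL/kg) 1 min before the agonist, dissolved in saline or saline with slight excess HCl or CH3SO3H (pH 3.5–4). Three doses were tested in duplicate, chosen to give 20–90% inhibition. ID75 was read graphically from log dose–response curves.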

Rattus norvegicus [3] = test: Inhibition of mast cell degranulation was assessed in female albino rats at a dose of 35 umol/kg iv; type: functional
[4] = In vivo toxicity in mouse after oral administration with 10% aqueous acacia gum; type: organism-based
Method in brief: (§3)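 Female albino mice, 20-30 g. Compound given orally as solution or suspension in 10% aqueous acacia gum, 10 animals per dose. Deaths recorded over 7 days.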

Rattus norvegicus [5] = test: Rat PCA Test(50% inhibition of spot areas)in the female albino rats after (ip) administration in 10% aqueous acacia gum; value ranges from 23-40; type: functional; conditions: read-out: ID50 (the source's name); method in brief: as §1
Rattus norvegicus [6] = test: Rat PCA Test(50% inhibition of spot areas)in the female albino rats after oral administration in 10% aqueous acacia gum; value ranges from 88-129; type: functional; conditions: read-out: ID50 (the source's name)
Method in brief: (§4)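 Female rats (200-250 g) were passively sensitized by ventral intradermal anti-egg-albumin antiserum. This was raised in rats by intramuscular 1% egg albumin plus ip H. pertussis vaccine, with serum taken at 12 days. After 24 h, groups of 10 were dosed orally with compound or vehicle (10 mL/kg). At 60 min, iv challenge used 0.3% egg albumin with 1% Evans blue. Blued areas were measured after 30 min.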

Rattus norvegicus [7] = test: Inhibition of mast cell degranulation was assessed in female albino rats at a dose of 22 umol/kg iv; type: functional
[8] = In vivo toxic effect was determined in mouse after intraperitoneal administration with 10% aqueous acacia gum; value ranges from 0.53-0.97; type: toxicity, organism-based; conditions: ip
Method in brief: (§5)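 Female albino mice (20-30 g), 10 animals per dose, dosed intraperitoneally with compound in solution or suspension; compounds tested as salts unless noted. Mortality was recorded over 7 days.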

[9] = In vivo toxic effect was determined in mouse after oral administration with 10% aqueous acacia gum; value ranges from 0.66-1.27; type: toxicity, organism-based
Rattus norvegicus [10] = test: Rat PCA Test(50% inhibition of spot areas)in the female albino rats after (ip) administration in 10% aqueous acacia gum; value ranges from […]; type: functional; conditions: read-out: ID50 (the source's name); method in brief: as §1
[11] = In vivo toxic effect was determined in mouse after intraperitoneal administration with 10% aqueous acacia gum; value ranges from 0.55-1.17; type: toxicity, organism-based; conditions: ip; method in brief: as §5
Rattus norvegicus [12] = test: Inhibition of mast cell degranulation was assessed in female albino rats at a dose of 48 umol/kg iv; type: functional
[13] = In vivo toxic effect was determined in mouse after oral administration with 10% aqueous acacia gum; value ranges from 0.69-1.33; type: toxicity, organism-based; method in brief: as §3
Rattus norvegicus [14] = test: Rat PCA Test(50% inhibition of spot areas)in the female albino rats after oral administration in 10% aqueous acacia gum; type: functional; conditions: read-out: ID50 (the source's name); method in brief: as §4
[15] = In vivo toxic effect was determined in mouse after intraperitoneal administration with 10% aqueous acacia gum; value ranges from 1.02-1.35; type: toxicity, organism-based; conditions: ip; method in brief: as §5
[16] = In vivo toxic effect was determined in mouse after oral administration with 10% aqueous acacia gum;Value ranges from(5.68-7.37); type: toxicity, organism-based; method in brief: as §3
Rattus norvegicus [17] = test: Rat PCA Test(50% inhibition of spot areas)in the female albino rats after (ip) administration in 10% aqueous acacia gum; type: functional; conditions: read-out: ID50 (the source's name); method in brief: as §1
Rattus norvegicus [18] = test: Inhibition of mast cell degranulation was assessed in female albino rats at a dose of 43 umol/kg iv; type: functional
Cavia porcellus [19] = test: Antibronchospatic activity was determined by inhibition of histamine stimulated bronchospasm in guinea pigs after (i.v.) administration; type: functional, Bronchiole; method in brief: as §2
Mus musculus = test: In vivo toxic effect was determined in mouse after intraperitoneal administration with 10% aqueous acacia gum; NA means poorly absorbed; type: toxicity, organism-based; conditions: ip; method in brief: as §5
Rattus norvegicus [20] = test: Rat PCA Test(50% inhibition of spot areas)in the female albino rats after (ip) administration in 10% aqueous acacia gum; value ranges from 41.2-87.3; type: functional; conditions: read-out: ID50 (the source's name); method in brief: as §1
[21] = In vivo toxic effect was determined in mouse after intraperitoneal administration with 10% aqueous acacia gum; value ranges from 4.25-7.74; type: toxicity, organism-based; conditions: ip; method in brief: as §5
Rattus norvegicus [22] = test: Inhibition of mast cell degranulation was assessed in female albino rats at a dose of 45 umol/kg iv administration; type: functional
Rattus norvegicus [23] = test: Rat PCA Test(50% inhibition of spot areas)in the female albino rats after oral administration in 10% aqueous acacia gum;Value ranges from (2-34); type: functional; conditions: read-out: ID50 (the source's name); method in brief: as §4
[24] = In vivo toxic effect was determined in mouse after intraperitoneal administration with 10% aqueous acacia gum; value ranges from 0.67-1.21; type: toxicity, organism-based; conditions: ip; method in brief: as §5
Rattus norvegicus [25] = test: Rat PCA Test(50% inhibition of spot areas)in the female albino rats after oral administration in 10% aqueous acacia gum; Value ranges from (60-123); type: functional; conditions: read-out: ID50 (the source's name); method in brief: as §4
[26] = In vivo toxic effect was determined in mouse after oral administration with 10% aqueous acacia gum; value ranges from 5.08-7.62; type: toxicity, organism-based; method in brief: as §3
Rattus norvegicus [27] = test: Inhibition of mast cell degranulation was assessed in female albino rats at a dose of 28 umol/kg iv; type: functional
[28] = In vivo toxic effect was determined in mouse after intraperitoneal administration with 10% aqueous acacia gum; value ranges from 2.17-4.89; type: toxicity, organism-based; conditions: ip; method in brief: as §5
Rattus norvegicus [29] = test: Rat PCA Test(50% inhibition of spot areas)in the female albino rats after oral administration in 10% aqueous acacia gum; value ranges from 80-130; type: functional; conditions: read-out: ID50 (the source's name); method in brief: as §4
[30] = In vivo toxic effect was determined in mouse after intraperitoneal administration with 10% aqueous acacia gum; value ranges from 0.57-1.04; type: toxicity, organism-based; conditions: ip; method in brief: as §5
Rattus norvegicus [31] = test: Rat PCA Test(50% inhibition of spot areas)in the female albino rats after (ip) administration in 10% aqueous acacia gum; value ranges from 43-53; type: functional; conditions: read-out: ID50 (the source's name); method in brief: as §1
Rattus norvegicus [32] = test: Inhibition of mast cell degranulation was assessed in female albino rats at a dose of 47 umol/kg iv; type: functional
[33] = In vivo toxic effect was determined in mouse after oral administration with 10% aqueous acacia gum; value ranges from 0.99-1.61; type: toxicity, organism-based; method in brief: as §3
Rattus norvegicus [34] = test: Rat PCA Test(50% inhibition of spot areas)in the female albino rats after (ip) administration in 10% aqueous acacia gum; value ranges from 213-612; type: functional; conditions: read-out: ID50 (the source's name); method in brief: as §1
[35] = In vivo toxic effect was determined in mouse after intraperitoneal administration with 10% aqueous acacia gum; value ranges from 0.88-1.56; type: toxicity, organism-based; conditions: ip; method in brief: as §5

CCOC(=O)C(=O)Nc1ccc(NC(=O)CCN2CCN(c3ccccn3)CC2)cc1
ED50 (Rattus norvegicus [1]): 127 µmol/kg | ID75 (Cavia porcellus [2]): 0.23 µM/kg | inhibition in vivo at 35 µmol/kg (Rattus norvegicus [3]): 7% | LD50 [4]: > 7050 µmol/kg

CCOC(=O)c1ccc(NC(=O)CCN2CCN(c3ccccn3)CC2)cc1.Cl.Cl
ED50 (Rattus norvegicus [5]): 30 µmol/kg | ED50 (Rattus norvegicus [6]): 107 µmol/kg | ID75 (Cavia porcellus [2]): 0.17 µM/kg | inhibition in vivo at 22 µmol/kg (Rattus norvegicus [7]): 83% | LD50 [8]: 660 µmol/kg | LD50 [9]: 920 µmol/kg

Cl.Cl.O=C(CCN1CCN(c2ccccn2)CC1)Nc1ccc(Cl)cc1
ED50 (Rattus norvegicus [10]): 43 µmol/kg | LD50 [11]: 620 µmol/kg | inhibition in vivo at 48 µmol/kg (Rattus norvegicus [12]): 0% | LD50 [13]: 960 µmol/kg | ED50 (Rattus norvegicus [14]): > 96 µmol/kg

COc1cccc(NC(=O)CCN2CCN(c3ccccn3)CC2)c1.Cl.Cl
ID75 (Cavia porcellus [2]): 0.56 µM/kg | LD50 [15]: 1180 µmol/kg | LD50 [16]: 7100 µmol/kg | ED50 (Rattus norvegicus [17]): > 118 µmol/kg

O=C([O-])c1cc(=O)c2c(OCC(O)COc3cccc4oc(C(=O)[O-])cc(=O)c34)cccc2o1.[Na+].[Na+] [CROMOLYN SODIUM]
inhibition in vivo at 43 µmol/kg (Rattus norvegicus [18]): 83% | ID75 (Cavia porcellus [19]): >21 µM/kg | LD50 (Mus musculus): Not Active | ED50 (Rattus norvegicus [14]): > 640 µmol/kg | ED50 (Rattus norvegicus [20]): 60 µmol/kg | LD50 [4]: > 6410 µmol/kg

O=C(O)CCN1CCN(c2ccccn2)CC1
LD50 [21]: 5540 µmol/kg | ID75 (Cavia porcellus [2]): 5.23 µM/kg | ED50 (Rattus norvegicus [17]): > 1280 µmol/kg

Cc1cccc(C)c1NC(=O)CCN1CCN(c2ccccn2)CC1
inhibition in vivo at 45 µmol/kg (Rattus norvegicus [22]): 27% | ED50 (Rattus norvegicus [23]): 8 µmol/kg | LD50 [24]: 810 µmol/kg | ED50 (Rattus norvegicus [25]): 86 µmol/kg

CC(O)c1ccc(NC(=O)CCN2CCN(c3ccccn3)CC2)cc1 (configuration not stated)
LD50 [26]: 5970 µmol/kg | inhibition in vivo at 28 µmol/kg (Rattus norvegicus [27]): 22% | LD50 [28]: 3250 µmol/kg | ID75 (Cavia porcellus [2]): 0.48 µM/kg | ED50 (Rattus norvegicus [29]): 103 µmol/kg

COc1ccc(NC(=O)CCN2CCN(c3ccccn3)CC2)cc1.Cl.Cl
LD50 [30]: 710 µmol/kg | ED50 (Rattus norvegicus [31]): 48 µmol/kg | inhibition in vivo at 47 µmol/kg (Rattus norvegicus [32]): 19% | ID75 (Cavia porcellus [2]): 0.24 µM/kg | LD50 [33]: 1160 µmol/kg | ED50 (Rattus norvegicus [14]): > 95 µmol/kg

C=CCOC(=O)CCN1CCN(c2ccccn2)CC1.Cl.Cl
ED50 (Rattus norvegicus [34]): 330 µmol/kg | LD50 [35]: 1030 µmol/kg | ED50 (Rattus norvegicus [14]): 11.5 µmol/kg | LD50 [4]: > 8610 µmol/kg
